The text below walks through data of ChEMBL document CHEMBL1151981, “Bioactive pyridine-N-oxide disulfides from Allium stipitatum” (J Nat Prod, 2009).

Converted amounts (≈) assume the structure as drawn. The source made the active and inactive calls. The calls are words filed in the database; no cut-off is given here.

Assay [1] concerns Mycobacterium tuberculosis. The assay can be described thus: Antibacterial activity against Mycobacterium bovis BCG at 0.01 to 5 ug/ml after 14 days by spot-culture growth inhibition assay. The assay is classed as functional, organism-based. The conditions noted are these: variant bovis BCG. In short, it runs like this: (§1)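 Mid-exponential cultures (BCG rotated in 7H9/ADC/Tween 80; H37Rv standing in 7H9/OADC/Tween 80) diluted to 10³ cells/mL. 5 µL spotted onto 7H10 agar with 10% OADC containing compound at 0.01, 0.1, 0.5, 1 and 5 µg/mL. Incubated at 37 °C for 14 days. MIC taken as lowest concentration with no growth; no-compound well as growth control.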

The test system of assay [2] is Mycobacterium tuberculosis. The assay is described as follows: Antibacterial activity against Mycobacterium bovis BCG after 14 days by spot-culture growth inhibition assay. The format is functional. The conditions noted are these: variant bovis BCG, 336 h. The method, boiled down:
as §1

The MIC is the lowest concentration that inhibits growth of the organism. A lower MIC goes with a more susceptible organism. In the case of `CSSc1cccc[n+]1[O-]`, the outcome in assay [1] was Active. This compound displayed an MIC in assay [2] of 0.1 µg/mL (≈ 0.577 µM).

With `CSCSSc1cccc[n+]1[O-]`, the result in assay [1] was Active. In addition, the MIC in assay [2] was determined as 0.1 µg/mL (≈ 0.456 µM).
